# Source: ChEMBL document CHEMBL5244265 (Bioorg Med Chem, 2020)
# How the values were obtained:
# Kallikrein-7 [1] = molecular target: T1, Kallikrein-7 (Homo sapiens, UniProt P49862); test: Inhibition of KLK7 (unknown origin)
# How it was run: (§1)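 Fluorogenic assay with HNE (MeOSucAAPV-AMC substrate) or human KLK7 ([…] substrate). Test compounds ran as a 10-dose, 3-fold dilution series from 1 μM in duplicate, with controls tested in the same run. Activity was taken from the initial linear slope of the fluorescence increase over time. Results are mean of n = 2, expressed relative to 0.5% DMSO vehicle.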
# Target sequence in this assay (P49862 whole entry): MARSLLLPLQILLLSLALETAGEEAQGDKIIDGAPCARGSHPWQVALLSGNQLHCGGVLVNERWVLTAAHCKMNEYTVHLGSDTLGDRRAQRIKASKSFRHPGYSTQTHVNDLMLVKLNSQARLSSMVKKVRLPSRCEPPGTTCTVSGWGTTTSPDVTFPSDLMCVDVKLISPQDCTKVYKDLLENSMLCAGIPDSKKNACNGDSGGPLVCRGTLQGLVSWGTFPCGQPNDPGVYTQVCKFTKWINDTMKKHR
# [2] = molecular target: T2, Neutrophil elastase (Homo sapiens) (UniProt P08246); test: Inhibition of elastase in human neutrophil using N-(OMe-succinyl)-Ala-Ala-Pro-Val-p-nitroanilide as substrate preincubated with enzyme for 15 mins followed by substrate addition and measured every 30s for 30 mins by absorbance based analysis relative to tutuilamide A; settings: time 45.0 min
# T2 sequence (whole entry): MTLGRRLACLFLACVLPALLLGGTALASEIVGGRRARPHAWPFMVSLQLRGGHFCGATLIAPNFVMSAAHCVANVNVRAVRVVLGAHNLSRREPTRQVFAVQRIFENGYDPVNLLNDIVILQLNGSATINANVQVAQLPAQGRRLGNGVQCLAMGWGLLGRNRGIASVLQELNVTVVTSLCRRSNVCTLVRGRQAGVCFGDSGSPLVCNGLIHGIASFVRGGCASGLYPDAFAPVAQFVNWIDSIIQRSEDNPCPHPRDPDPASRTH
# How it was run: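 Human neutrophil elastase, from a 100 μg/mL enzyme stock in 0.1 M Tris–0.5 M NaCl (pH 7.5), was preincubated with compound at varying doses or DMSO vehicle for 15 min at room temperature in the same buffer. The p-nitroanilide substrate was added from a 2 mM stock, and A405 was read every 30 s for 30 min. Activity was taken as the initial slope, expressed as % of the uninhibited reaction, and IC50 came from dose-response.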
# Kallikrein-7 [3] = molecular target: T1, Kallikrein-7; test: Inhibition of human recombinant kallikrein 7 (23 to 252 residues) using MCA-RPKPVE-Nval-WRK(Dnp)-NH2 as substrate by fluorescence based analysis; how it was run: as §1
# Target sequence in this assay (P49862 whole entry): as the sequence (P49862 whole entry) above
# Kallikrein-7 [4] = molecular target: T1, Kallikrein-7; test: Inhibition of human recombinant kallikrein 7 (23 to 252 residues) using MCA-RPKPVE-Nval-WRK(Dnp)-NH2 as substrate by fluorescence based analysis relative to tutuilamide A; how it was run: as §1
# Target sequence in this assay (P49862 30-253 limits assumed): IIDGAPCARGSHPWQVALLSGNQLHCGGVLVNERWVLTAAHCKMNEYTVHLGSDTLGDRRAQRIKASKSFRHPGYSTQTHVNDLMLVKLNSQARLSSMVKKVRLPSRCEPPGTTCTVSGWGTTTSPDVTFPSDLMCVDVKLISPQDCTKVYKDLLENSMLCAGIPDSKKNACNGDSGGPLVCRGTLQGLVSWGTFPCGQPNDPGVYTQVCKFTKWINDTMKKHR
# [5] = Inhibition of Bacillus licheniformis Proteinase A using Z-GPR-AMC as substrate by fluorescence based analysis
# How it was run: (§2)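 Each enzyme was read as a time course of rising fluorescence from cleavage of its AMC-labelled peptide substrate. The initial linear slope (signal/min) was analysed. Non-human sources: chymotrypsin from bovine pancreas, proteinase A from B. licheniformis, proteinase K from T. album limber.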
# Neutrophil elastase [6] = molecular target: T3, Neutrophil elastase (Homo sapiens, UniProt P08246); test: Inhibition of elastase in human neutrophil using N-(OMe-succinyl)-Ala-Ala-Pro-Val-p-nitroanilide as substrate preincubated with enzyme for 15 mins followed by substrate addition and measured every 30s for 30 mins by absorbance based analysis
# T3 sequence (P08246 whole entry): T2 sequence (whole entry)
# How it was run: (§3)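 HNE stock at 100 μg/mL and substrate stock at 2 mM, both in 0.1 M Tris–0.5 M NaCl pH 7.5. Compound or DMSO was preincubated with enzyme in the same buffer for 15 min at room temperature, then substrate was added. A405 was read every 30 s for 30 min. Activity was taken from the initial slope as a percentage of the uninhibited reaction.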
# [7] = Inhibition of porcine pancreatic elastase; design: species or system Sus scrofa
# [8] = molecular target: T2, Neutrophil elastase (Homo sapiens); test: Inhibition of elastase in human neutrophil using N-(OMe-succinyl)-Ala-Ala-Pro-Val-p-nitroanilide as substrate preincubated with enzyme for 15 mins followed by substrate addition and measured every 30s for 30 mins by absorbance based analysis relative to sivelestat; settings: time 45.0 min; how it was run: as §3
# [9] = molecular target: T2, Neutrophil elastase (Homo sapiens); test: Inhibition of elastase in human neutrophil using N-(OMe-succinyl)-Ala-Ala-Pro-Val-p-nitroanilide as substrate preincubated with enzyme for 15 mins followed by substrate addition and measured every 30s for 30 mins by absorbance based analysis relative to symplostatin 5; settings: time 45.0 min; how it was run: as §3
# [10] = Inhibition of Tritirachium album limber Proteinase K using H-D-CHA -Ala-Arg-AMC.2AcOH as substrate by fluorescence based analysis; design: species or system Parengyodontium album; how it was run: as §2
# [11] = Selectivity ratio of IC50 for chymotrypsin in bovine pancreas to IC50 for human neutrophil elastase
# [12] = molecular target: T2, Neutrophil elastase (Homo sapiens); test: Inhibition of elastase in human neutrophil using MeOSuc-AAPV-AMC as substrate by fluorescence based analysis relative to sivelestat; format: cell-based; how it was run: as §1
# [13] = Inhibition of chymotrypsin in bovine pancreas using Suc-AAPF-AMC as substrate by fluorescence based analysis; format: tissue-based, Bos taurus; how it was run: as §2
# Parengyodontium album = test: Inhibition of Tritirachium album limber Proteinase K using H-D-CHA -Ala-Arg-AMC.2AcOH as substrate by fluorescence based analysis relative to proteinase K inhibitor; how it was run: as §2
# Neutrophil elastase [14] = molecular target: T3, Neutrophil elastase; test: Inhibition of elastase in human neutrophil using MeOSuc-AAPV-AMC as substrate by fluorescence based analysis; format: cell-based; how it was run: as §1
# Bacillus licheniformis = test: Inhibition of Bacillus licheniformis Proteinase A using Z-GPR-AMC as substrate by fluorescence based analysis relative to leupeptin; how it was run: as §2
# Kallikrein-7 [15] = molecular target: T1, Kallikrein-7; test: Inhibition of human recombinant kallikrein 7 (23 to 252 residues) using MCA-RPKPVE-Nval-WRK(Dnp)-NH2 as substrate by fluorescence based analysis relative to gabexate mesylate; how it was run: as §1
# Target sequence in this assay (P49862 30-253 limits assumed): as above
compound,measurement,setting,value
CC[C@@H](C)[C@H]1C(=O)N(C)[C@@H](Cc2ccc(O)cc2)C(=O)N[C@H]([C@H](C)CC)C(=O)O[C@H](C)[C@H](NC(=O)[C@H](CCC(N)=O)NC(=O)C(C)C)C(=O)N[C@@H](CC(C)C)C(=O)N[C@H]2CC[C@@H](O)N1C2=O,IC50,Kallikrein-7 [1],1 nM
C/C=C1\NC(=O)[C@@H](NC(=O)[C@H](CCC(N)=O)NC(=O)CCCCC)[C@@H](C)OC(=O)[C@H](C(C)C)NC(=O)[C@H](Cc2ccc(O)cc2)N(C)C(=O)[C@H](Cc2ccccc2)N2C(=O)[C@H](CC[C@H]2O)NC1=O [LYNGBYASTATIN 7],fold change (FC),[2],1.5
same,IC50,Kallikrein-7 [3],3.1 nM
same,fold change (FC),Kallikrein-7 [4],1.6
CC(=O)N[C@@H](CC(C)C)C(=O)N[C@@H](CC(C)C)C(=O)N[C@H](C=O)CCCNC(=N)N [LEUPEPTIN],IC50,[5],129000 nM
C/C=C1\NC(=O)[C@@H](NC(=O)[C@@H](NC(=O)[C@H](C)NC(=O)C/C(C)=C/Cl)[C@@H](C)CC)[C@@H](C)OC(=O)[C@H](C(C)C)NC(=O)[C@H](Cc2ccc(O)cc2)N(C)C(=O)[C@H](Cc2ccccc2)N2C(=O)[C@H](CC[C@H]2O)NC1=O,IC50,Neutrophil elastase [6],44 nM
same,IC50,[7],1.2 nM
same,fold change (FC),[8],2.9
same,fold change (FC),[9],2.1
same,IC50,Kallikrein-7 [3],5 nM
same,IC50,[10],12.3 nM
same,Ratio IC50,[11],100
same,IC50,[5],31.3 nM
same,fold change (FC),[12],5
same,IC50,[13],97.4 nM
same,fold change (FC),Parengyodontium album,15
same,IC50,Neutrophil elastase [14],0.73 nM
same,fold change (FC),Bacillus licheniformis,4000
same,fold change (FC),Kallikrein-7 [15],5680
CCOC(=O)c1ccc(OC(=O)CCCCCNC(=N)N)cc1,IC50,Kallikrein-7 [3],28400 nM
CC[C@H](C)[C@@H]1NC(=O)[C@H](Cc2ccc(OCc3ccn(C)n3)cc2)N(C)C(=O)[C@H]([C@@H](C)CC)N2C(=O)[C@H](CC[C@H]2O)NC(=O)[C@H](CC(C)C)NC(=O)[C@@H](NC(=O)[C@H](CCC(N)=O)NC(=O)C(C)C)[C@@H](C)OC1=O,IC50,Kallikrein-7 [1],0.2 nM
